Test results reported in ChEMBL document CHEMBL3792331, “Identification and synthesis of potent and selective pyridyl-isoxazole based agonists of sphingosine-1-phosphate 1 (S1P1)” (Bioorg Med Chem Lett, 2016).

Key:
[1] = Selectivity index, ratio of EC50 for agonist activity at human S1P3 receptor expressed in EDG3-Ga15-bla HEK293T cell membranes to EC50 for agonist activity at human S1P1 receptor expressed in CHO cell membranes; format: cell-based
Summary of the method: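 S1P3/S1P1 ratio of GTPγ[35S] EC50s. Membranes from EDG3-Ga15-bla HEK293T (S1P3) or S1P1/CHO cells, […], 0.2 nM final [35S]GTP. HEPES pH 7.5 buffer with MgCl2, NaCl, EGTA, DTT, GDP, BSA and saponin. 45 min at room temperature, filtration read-out. Each EC50 taken at 50% of the compound's own Ymax.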

Rattus norvegicus [2] = experiment: Reduction in circulating lymphocytes in Lewis rat at 1 mg/kg, po after 4 hrs; format: functional
Summary of the method: (§1)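 Healthy Lewis rats dosed orally with test article as solution or suspension in vehicle, or vehicle alone. Blood drawn at 4 h and 24 h. Circulating lymphocyte percentage measured by hematology analyzer, expressed as reduction versus the vehicle group. Group average, n = 3–4.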

Plasma = experiment: Ratio of plasma concentration Lewis rat at 1 mg/kg, po after 4 hrs to plasma concentration Lewis rat at 1 mg/kg, po after 24 hrs; format: ADME, organism-based; conditions: in vivo
Summary of the method: (§2)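 Lewis rats given 1.0 mg/kg orally as solution or suspension in vehicle. Plasma drug concentration measured in blood drawn at 4 h and 24 h; 4 h/24 h ratio taken from these values.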

[3] = biological target: Sphingosine 1-phosphate receptor 1 (Homo sapiens, UniProt P21453); experiment: Agonist activity at human S1P1 receptor expressed in CHO cell membranes assessed as stimulation of [35S]GTPgamma binding incubated for 45 mins by liquid scintillation counting method
Summary of the method: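 Membranes from S1P1/CHO cells (S1P1) or EDG3-Ga15-bla HEK293T cells (S1P3), final protein […], with 3-fold compound dilutions. Buffer: 20 mM HEPES pH 7.5, 10 mM MgCl2, 150 mM NaCl, 1 mM EGTA, 1 mM DTT, GDP, 0.1% fatty acid free BSA, saponin. [35S]GTP 0.2 nM final. Room temperature, 45 min. Filtered, washed with water, dried 60 °C. EC50 taken at 50% of each compound's Ymax.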

[4] = Plasma concentration Lewis rat at 1 mg/kg, po after 4 hrs; format: ADME, organism-based; summary of the method: as §2
Rattus norvegicus [5] = experiment: Reduction in circulating lymphocytes in Lewis rat at 1 mg/kg, po after 24 hrs; format: functional; summary of the method: as §1
[6] = Plasma concentration Lewis rat at 1 mg/kg, po after 24 hrs; format: ADME, organism-based; summary of the method: as §2

Sequence of Sphingosine 1-phosphate receptor 1 (P21453 whole entry): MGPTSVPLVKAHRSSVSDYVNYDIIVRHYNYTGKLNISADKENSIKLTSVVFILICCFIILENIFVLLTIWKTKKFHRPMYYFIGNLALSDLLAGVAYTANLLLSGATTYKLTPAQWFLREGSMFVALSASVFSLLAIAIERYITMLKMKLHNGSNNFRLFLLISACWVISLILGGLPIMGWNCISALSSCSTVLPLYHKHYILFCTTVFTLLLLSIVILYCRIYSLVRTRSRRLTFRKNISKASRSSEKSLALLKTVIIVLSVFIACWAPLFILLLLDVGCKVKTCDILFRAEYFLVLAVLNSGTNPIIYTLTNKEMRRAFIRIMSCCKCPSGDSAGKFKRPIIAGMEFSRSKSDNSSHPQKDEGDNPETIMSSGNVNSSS

- Ratio (Plasma): 15
- EC50 [3]: 3.4 nM
- concentration at 4 h [4]: 972 nM
- concentration at 24 h [6]: 64 nM
Compound: CCc1c(-c2nc(-c3ccc(CN4CC(C(=O)O)C4)cc3)no2)noc1-c1ccccn1
- Ratio EC50 [1]: 550
- inhibition in vivo at 1 mg/kg (Rattus norvegicus [2]): 84%
- inhibition in vivo at 1 mg/kg (Rattus norvegicus [5]): 58%
